Reference: ChEMBL document CHEMBL4011621, “A Novel Series of Highly Potent Small Molecule Inhibitors of Rhinovirus Replication” (J Med Chem, 2017)
Activity calls are given as the source filed them. The rule behind the calls is not given here.

Columns and labels:
[1] = tested on: rhinovirus B14; experiment: Antiviral activity against Human rhinovirus B14 harboring VP1 A150V/E276K double mutant infected in human HeLa Rh cells assessed as protection against virus induced cytopathic effect after 3 days by MTT assay; type: functional, cell-based
[2] = Cytotoxicity against human HeLa Rh cells assessed as decrease in cell viability after 3 days by MTT assay; type: cell-based
[3] = tested on: rhinovirus B14; experiment: Antiviral activity against Human rhinovirus B14 harboring VP1 C199Y mutant infected in human HeLa Rh cells assessed as protection against virus induced cytopathic effect after 3 days by MTT assay; type: functional, cell-based
[4] = tested on: rhinovirus B14; experiment: Antiviral activity against Human rhinovirus B14 infected in human H1HeLa cells assessed as protection against virus induced cytopathic effect after 3 days by MTT assay; type: functional, cell-based; conditions: Rhinovirus B, H1-HeLa, 72 h
[5] = tested on: rhinovirus B14; experiment: Antiviral activity against Human rhinovirus B14 infected in H1HeLa cells assessed as decrease in viral dsRNA at 6 times EC50 treated every 1 hr for 6 hrs after infection by DAPI staining based immunofluorescence assay; type: functional, cell-based
Method in brief: (§1)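 Cells were infected with hRV type 14 or type 16 at MOI 1. Compound was given 1 h before infection, at infection (0 h), or at later hourly time points. At 9 h post-infection, cells were fixed in ice-cold methanol–acetone 3:1 and stained with anti-dsRNA antibody (J2), an Alexa Fluor 488 anti-mouse secondary and DAPI, then imaged. Infected-cell count over total nuclei was expressed as % of untreated virus control; mean ± SD, three experiments.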

[6] = tested on: rhinovirus A16; experiment: Antiviral activity against Human rhinovirus A16 infected in human H1HeLa cells assessed as protection against virus induced cytopathic effect after 3 days by MTT assay; type: functional, cell-based; conditions: Rhinovirus A, H1-HeLa, 72 h
Method in brief: (§2)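 CPE-reduction assay in H1HeLa cells plated 2 d before. Equal volumes of virus and compound were added and held at 33 °C for 3 d under CO2. Supernatant was removed, then MTT was added for 1 h at 37 °C. Formazan was dissolved and read at 540 nm against a 690 nm reference. Survival was scaled between uninfected untreated wells (100%) and virus-only wells (0%); mean ± SD, three experiments.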

[7] = Selectivity index, ratio of CC50 for human H1HeLa cells to EC50 for Human rhinovirus B14 infected in human H1HeLa cells; type: toxicity, cell-based; conditions: read-out: Ratio CC50/EC50
Method in brief: (§3)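 H1HeLa cells plated 2 d ahead; virus plus compound (equal volumes) incubated 33 °C, 3 d, CO2. MTT 1 h at 37 °C, A540/A690. Survival scaled between uninfected untreated (100%) and virus-only (0%) wells to give EC50. CC50 = 50% cell death by MTT in H1HeLa. SI = CC50/EC50; at least three independent experiments.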

[8] = tested on: Poliovirus 3; experiment: Antiviral activity against Human poliovirus 3 infected in human HeLa cells assessed as protection against virus induced cytopathic effect after 2 days by MTT assay; type: functional, cell-based; conditions: Enterovirus C, 48 h
Method in brief: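 HeLa cells; MTT-based CPE reduction. Virus and compound added in equal volumes, incubated 37 °C for 2 d in CO2. Supernatant removed, MTT 1 h at 37 °C, formazan dissolved, absorbance 540 nm (690 nm reference). Uninfected untreated wells = 100% survival, virus-only = 0%. EC50 = 50% inhibition; means ± SD, three experiments.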

[9] = Cytotoxicity aganist human HeLa cells assessed as decrease in cell viability after 2 days by MTT assay; type: cell-based
[10] = tested on: rhinovirus B14; experiment: Antiviral activity against Human rhinovirus B14 infected in H1HeLa cells assessed as decrease in viral dsRNA at 6 times EC50 treated every 1 hr for 9 hrs after infection by DAPI staining based immunofluorescence assay; type: functional, cell-based; method in brief: as §1
[11] = Selectivity index, ratio of CC50 for human HeLa cells to EC50 for human poliovirus 3 infected in human HeLa cells; type: toxicity, cell-based; conditions: read-out: Ratio CC50/EC50
Method in brief: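 SI = CC50/EC50 in HeLa cells. CC50 = 50% cell death by MTT. EC50 = 50% inhibition of PV3 CPE by MTT after 2 d at 37 °C, survival scaled to uninfected (100%) and virus-only (0%) wells. At least three independent experiments.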

[12] = tested on: rhinovirus A21; experiment: Antiviral activity against Human rhinovirus A21 infected in human H1HeLa cells assessed as protection against virus induced cytopathic effect after 3 days by MTT assay; type: functional, cell-based; conditions: Rhinovirus A, H1-HeLa, 72 h; method in brief: as §2
[13] = tested on: rhinovirus A16; experiment: Antiviral activity against Human rhinovirus A16 infected in H1HeLa cells assessed as decrease in viral dsRNA at 6 times EC50 treated simultaneously with infection by DAPI staining based immunofluorescence assay; type: functional, cell-based; method in brief: as §1
[14] = tested on: rhinovirus B14; experiment: Antiviral activity against Human rhinovirus B14 infected in H1HeLa cells assessed as decrease in viral dsRNA at 6 times EC50 treated simultaneously with infection by DAPI staining based immunofluorescence assay; type: functional, cell-based; method in brief: as §1
[15] = Cytotoxicity against human H1HeLa cells assessed as decrease in cell viability after 3 days by MTT assay; type: cell-based, H1-HeLa
[16] = tested on: rhinovirus B14; experiment: Antiviral activity against Human rhinovirus B14 infected in H1HeLa cells assessed as decrease in viral dsRNA at 6 times EC50 treated 1 hr prior to infection by DAPI staining based immunofluorescence assay; type: functional, cell-based; method in brief: as §1
[17] = Antiviral activity against Human rhinovirus A71 infected in human H1HeLa cells assessed as protection against virus induced cytopathic effect after 3 days by MTT assay; type: functional, cell-based; conditions: Rhinovirus A, H1-HeLa, 72 h; method in brief: as §2
[18] = Selectivity index, ratio of CC50 for human H1HeLa cells to EC50 for Human rhinovirus A21 infected in human H1HeLa cells; type: toxicity, cell-based; conditions: read-out: Ratio CC50/EC50; method in brief: as §3
[19] = Selectivity index, ratio of CC50 for human H1HeLa cells to EC50 for Human rhinovirus A71 infected in human H1HeLa cells; type: toxicity, cell-based; conditions: read-out: Ratio CC50/EC50; method in brief: as §3
[20] = tested on: rhinovirus A16; experiment: Antiviral activity against Human rhinovirus A16 infected in H1HeLa cells assessed as decrease in viral dsRNA at 6 times EC50 treated 1 hr prior to infection by DAPI staining based immunofluorescence assay; type: functional, cell-based; method in brief: as §1

SMILES | EC50 [1] [nM] | CC50 at 72 h [2] [nM] | EC50 [3] [nM] | EC50 [4] [nM] | Activity [5] | EC50 [6] [nM] | selectivity ratio [7] | EC50 [8] [nM] | CC50 at 48 h [9] [nM] | Activity [10] | selectivity ratio [11] | EC50 [12] [nM] | Activity [13] | Activity [14] | CC50 at 72 h [15] [nM] | Activity [16] | EC50 [17] [nM] | selectivity ratio [18] | selectivity ratio [19] | Activity [20]
C#CC[C@@H](C(=O)N[C@H](/C=C/C(=O)OCC)C[C@@H]1CCNC1=O)n1cccc(NC(=O)c2cc(C)on2)c1=O [IMOCITRELVIR] | 49 | > 3000 | 56 | 45 |  |  |  |  |  |  |  |  |  |  |  |  |  |  |  | 
CCOc1noc2cc(OCCC3CCN(c4ccc(C)nn4)CC3)ccc12 [VAPENDAVIR] |  | 721000 |  |  |  |  |  |  |  |  |  |  |  |  |  |  |  |  |  | 
CCOC(=O)/C=C/[C@H](C[C@@H]1CCNC1=O)NC(=O)[C@@H](CC(=O)[C@@H](NC(=O)c1cc(C)on1)C(C)C)Cc1ccc(F)cc1 [RUPINTRIVIR] |  |  |  |  | Active | 30 |  |  |  |  |  |  |  |  |  |  |  |  |  | 
Cc1cc(CCCOc2c(C)cc(-c3noc(C(F)(F)F)n3)cc2C)on1 [PLECONARIL] | 1490 | > 10000 | 2310 | 75 to 92 |  | 350 | 210 | 1400 | 25900 | inactive | 19 | 73 | Active | Active | 19700 | Active | 9.4 | 270 | 2100 | Active
CNC(=O)c1cc(Oc2ccc3cc(C(=O)OC(C)C)n(C)c3c2)ccn1 |  |  |  | 820 |  |  | 13 | 9100 | 46100 |  | 5.1 | 64 |  |  | 10300 |  | 7.1 | 160 | 1500 | 
CCOC(=O)c1sc2cc(Oc3ccnc(C(=O)NC)c3)ccc2c1C#N |  |  |  | 82500 |  |  | > 1.2 | 55400 | > 100000 |  | > 1.8 | 20700 |  |  | > 100000 |  | 540 | > 4.8 | > 190 | 
CCOC(=O)c1cc2ccc(Oc3ccnc(C(=O)NC)c3)c(Cl)c2s1 |  |  |  | 12400 |  |  | > 8.1 | 58700 | > 100000 |  | > 1.7 | 7700 |  |  | > 100000 |  | 200 | > 13 | > 500 | 
